What all share (type): cell-based
The nature of series [1]: Inhibition of Influenza A virus (A/Bar-headed Goose/Qinghai/59/05(H5N1)) hemagglutininin-mediated viral entry into human A549 cells after 48 hrs postinfection by luminometric analysis. In outline:
(§1)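 A549 cells seeded at 5 × 10⁴ per well; test compounds added 15 min before HIV-luc pseudovirions bearing the H5N1 HA (Qinghai or Viet Nam strain) or VSV-G envelope, then incubated. Pseudovirion supernatants were filtered and used directly for infection.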

Series [2] can be described thus: Inhibition of Influenza A virus (A/Viet Nam/1203/2004(H5N1)) hemagglutininin-mediated viral entry into human A549 cells after 48 hrs postinfection by luminometric analysis. In outline:
as §1

Series [3] deals with A549. In words: Cytotoxicity against human A549 cells after 48 hrs. The conditions noted are these: a549, 48 h.
The subject of series [4] is A549. In words: Inhibition of Vesicular stomatitis virus envelope glycoprotein-mediated viral entry into human A549 cells after 48 hrs postinfection by luminometric analysis. Put shortly:
as §1

SMILES strings stand for the structures. The source made the active and inactive calls. No cut-off for these calls is given here.

As to `C[C@@H]1CC[C@@]2(OC1)O[C@H]1C[C@H]3[C@@H]4C[C@H](O[C@@H]5O[C@@H](C)[C@H](O)[C@@H](O)[C@H]5O)[C@H]5C[C@@H](O[C@@H]6O[C@H](CO)[C@@H](O[C@@H]7O[C@@H](C)[C@H](O)[C@@H](O)[C@H]7O)[C@H](O)[C@H]6O[C@@H]6O[C@@H](C)[C@H](O)[C@@H](O)[C@H]6O)CC[C@]5(C)[C@H]4CC[C@]3(C)[C@H]1[C@@H]2C`, the IC50 in series [1] and in series [2] was > 50 µM throughout. Besides, the Activity entry in the series with A549 [3] was “Non-toxic”. Besides, the inhibition result with A549 [4] is “inactive”.
As to `C[C@@H]1CC[C@@]2(OC1)O[C@H]1C[C@H]3[C@@H]4C[C@@H](O)[C@H]5C[C@@H](O[C@@H]6O[C@H](CO)[C@@H](O[C@@H]7O[C@@H](C)[C@H](O)[C@@H](O)[C@H]7O)[C@H](O)[C@H]6O[C@@H]6O[C@@H](C)[C@H](O)[C@@H](O)[C@H]6O)CC[C@]5(C)[C@H]4CC[C@]3(C)[C@H]1[C@@H]2C`, the IC50 came out at 18 µM in series [1] and 11 µM in series [2]. For the same molecule, the Activity result in the series with A549 [3] is recorded as “Non-toxic”. Besides, the inhibition entry in the series with A549 [4] was “inactive”.
The matching figures for `CO[C@H]1[C@H](O[C@H]2[C@H](O[C@H]3CC[C@@]4(C)[C@H](C3)[C@@H](O)C[C@@H]3[C@@H]4CC[C@]4(C)[C@@H]5[C@H](C[C@@H]34)O[C@]3(CC[C@@H](C)CO3)[C@H]5C)O[C@H](CO)[C@@H](O[C@@H]3O[C@@H](C)[C@H](O)[C@@H](O)[C@H]3OC)[C@@H]2O)O[C@@H](C)[C@H](O)[C@H]1O`: 31 µM, 15 µM, “Non-toxic” and “inactive”.
As for `C[C@@H]1CC[C@@]2(OC1)O[C@H]1C[C@H]3[C@@H]4C[C@H](O)[C@H]5C[C@@H](O[C@@H]6O[C@H](CO)[C@@H](O[C@@H]7O[C@@H](C)[C@H](O)[C@@H](O)[C@H]7O)[C@H](O)[C@H]6O[C@@H]6O[C@@H](C)[C@H](O)[C@@H](O)[C@H]6O)CC[C@]5(C)[C@H]4CC[C@]3(C)[C@H]1[C@@H]2C`, the figures for the IC50 in series [1] and in series [2] were 7.2 µM and 7.8 µM, respectively. In addition, the Activity entry in the series with A549 [3] is given as “Non-toxic”. Moreover, the inhibition result with A549 [4] was “inactive”.
On to `CO[C@@H]1[C@@H](O)[C@H](C)O[C@@H](O[C@H]2[C@H](O[C@H]3CC[C@@]4(C)[C@H](C3)[C@@H](O)C[C@@H]3[C@@H]4CC[C@]4(C)[C@@H]5[C@H](C[C@@H]34)O[C@]3(CC[C@@H](C)CO3)[C@H]5C)O[C@H](CO)[C@@H](O[C@@H]3O[C@@H](C)[C@H](O)[C@@H](OC)[C@H]3O)[C@@H]2O)[C@@H]1O`, for which the IC50 was 28 µM in series [1] and 16 µM in series [2]. For the same molecule, in the series on A549 [3], the Activity entry is listed as “Non-toxic”. Besides, in the series on A549 [4], the inhibition entry was “inactive”.
The matching figures for `C[C@@H]1CC[C@@]2(OC1)O[C@H]1C[C@H]3[C@@H]4CC(=O)[C@H]5C[C@@H](O[C@@H]6O[C@H](CO)[C@@H](O[C@@H]7O[C@@H](C)[C@H](O)[C@@H](O)[C@H]7O)[C@H](O)[C@H]6O[C@@H]6O[C@@H](C)[C@H](O)[C@@H](O)[C@H]6O)CC[C@]5(C)[C@H]4CC[C@]3(C)[C@H]1[C@@H]2C`: 20 µM, 12 µM, “Non-toxic” and “inactive”.
The matching figures for `COC[C@H]1O[C@@H](O[C@H]2CC[C@@]3(C)[C@H](C2)[C@@H](O)C[C@@H]2[C@@H]3CC[C@]3(C)[C@@H]4[C@H](C[C@@H]23)O[C@]2(CC[C@@H](C)CO2)[C@H]4C)[C@H](O[C@@H]2O[C@@H](C)[C@H](O)[C@@H](O)[C@H]2O)[C@@H](O)[C@@H]1O[C@@H]1O[C@@H](C)[C@H](O)[C@@H](O)[C@H]1O`: 12 µM, 9 µM, “Non-toxic” and “inactive”.
With `CO[C@@H]1[C@@H](O)[C@@H](O)[C@H](O[C@H]2[C@H](O[C@H]3CC[C@@]4(C)[C@H](C3)[C@@H](O)C[C@@H]3[C@@H]4CC[C@]4(C)[C@@H]5[C@H](C[C@@H]34)O[C@]3(CC[C@@H](C)CO3)[C@H]5C)O[C@H](CO)[C@@H](O[C@@H]3O[C@@H](C)[C@H](OC)[C@@H](O)[C@H]3O)[C@@H]2O)O[C@H]1C`, the half-inhibitory concentration (IC50) in series [2] was determined as 24 µM. For the same molecule, the Activity entry in the series with A549 [3] was “Non-toxic”. The inhibition entry in the series on A549 [4] is “inactive”.
On to `CCS[C@@H]1O[C@H](CO)[C@@H](O[C@@H]2O[C@@H](C)[C@H](O)[C@@H](O)[C@H]2O)[C@H](O)[C@H]1O[C@@H]1O[C@@H](C)[C@H](O)[C@@H](O)[C@H]1O`, for which the IC50 in series [1] and in series [2] was > 50 µM in each case. Besides, the Activity entry in the series with A549 [3] is given as “Non-toxic”. In the series with A549 [4], the inhibition entry was “inactive”.
Regarding `COC(=O)[C@]12CC[C@@H](C)[C@H](C)[C@H]1C1=CC[C@@H]3[C@@]4(C)CC[C@H](O[C@@H]5O[C@H](CO)[C@@H](O[C@@H]6O[C@@H](C)[C@H](O)[C@@H](O)[C@H]6O)[C@H](O)[C@H]5O[C@@H]5O[C@@H](C)[C@H](O)[C@@H](O)[C@H]5O)C(C)(C)[C@@H]4CC[C@@]3(C)[C@]1(C)CC2`, the IC50 in series [1] is 6 µM; in series [2], 8.5 µM. Further, the Activity result with A549 [3] is reported as “Non-toxic”. Moreover, the inhibition entry in the series with A549 [4] is “inactive”.
Turning to `CO[C@@H]1[C@@H](O[C@@H]2O[C@@H](C)[C@H](O)[C@@H](O)[C@H]2O)[C@H](O[C@H]2CC[C@@]3(C)[C@H](C2)[C@@H](O)C[C@@H]2[C@@H]3CC[C@]3(C)[C@@H]4[C@H](C[C@@H]23)O[C@]2(CC[C@@H](C)CO2)[C@H]4C)O[C@H](CO)[C@H]1O[C@@H]1O[C@@H](C)[C@H](O)[C@@H](O)[C@H]1O`, the results for the IC50 in series [1] and in series [2] were 25 µM and 13 µM, respectively. Moreover, the Activity entry in the series with A549 [3] is on record as “Non-toxic”. Besides, the inhibition entry with A549 [4] is “inactive”.
Turning to `C[C@@H]1CC[C@@]2(OC1)O[C@H]1C[C@H]3[C@@H]4C[C@H](O)[C@H]5C[C@@H](O[C@@H]6O[C@H](CO)[C@@H](O[C@@H]7OC[C@H](O)[C@H](O)[C@H]7O)[C@H](O)[C@H]6O[C@@H]6OC[C@H](O)[C@H](O)[C@H]6O)CC[C@]5(C)[C@H]4CC[C@]3(C)[C@H]1[C@@H]2C`, the IC50 in series [1] and in series [2] was > 50 µM in each case. Besides, the Activity result in the series with A549 [3] is on record as “Non-toxic”. In the series on A549 [4], the inhibition entry was “inactive”.
Turning to `CC(=O)O[C@H]1C[C@@H]2[C@H](CC[C@]3(C)[C@@H]4[C@H](C[C@@H]23)O[C@]2(CC[C@@H](C)CO2)[C@H]4C)[C@@]2(C)CC[C@H](O[C@@H]3O[C@H](CO)[C@@H](O[C@@H]4O[C@@H](C)[C@H](O)[C@@H](O)[C@H]4O)[C@H](O)[C@H]3O[C@@H]3O[C@@H](C)[C@H](O)[C@@H](O)[C@H]3O)C[C@H]12`, the IC50 amounted to 7.6 µM in series [1] and 9.3 µM in series [2]. Further, the Activity result in the series on A549 [3] is reported as “Non-toxic”. In the series on A549 [4], the inhibition result is “inactive”.
Taken in the same sequence, the figures for `C[C@@H]1O[C@@H](O[C@H]2[C@H](O)[C@@H](O[C@@H]3O[C@@H](C)[C@H](O)[C@@H](O)[C@H]3O)C(O)O[C@@H]2CO)[C@H](O)[C@H](O)[C@H]1O` (some centres not stated) [CHACOTRIOSE] were > 50 µM, > 50 µM, “Non-toxic” and “inactive”.
In the case of `C[C@@H]1CC[C@@]2(OC1)O[C@H]1C[C@H]3[C@@H]4C[C@H](O)[C@H]5C[C@@H](O)CC[C@]5(C)[C@H]4CC[C@]3(C)[C@H]1[C@@H]2C` [CHLOROGENIN], the IC50 in series [1] and in series [2] was > 50 µM in each case.

The term IC50 denotes the concentration at which inhibition is half-maximal. Lower therefore signals inhibition by little substance.

(Values after ChEMBL document CHEMBL2046336, “Structure-activity relationships of saponin derivatives: a series of entry inhibitors for highly pathogenic H5N1 influenza virus” (Eur J Med Chem, 2012).)
